Series [1] concerns the target Potassium voltage-gated channel subfamily A member 5 (Homo sapiens, UniProt P22460). The experiment in a line: Inhibition of human Kv1.5 expressed in CHO cells by patch-clamp technique. Type of series: cell-based. The method, boiled down: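 Human Kv1.5 stably expressed in CHO cells. IC50 was determined by automated patch clamp on the IonWorks platform.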
(The patch-clamp technique gives a direct electrical read-out from membranes.)

Series [2] has as its target Voltage-gated inwardly rectifying potassium channel KCNH2 (Homo sapiens, UniProt Q12809). The experiment in a line: Inhibition of human ERG by patch-clamp technique.
The nature of series [3]: Aqueous solubility at pH 7.4 by direct UV method. Type of series: physicochemical. The following applies: aqueous medium. The method in brief:
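Solubility measured in pH 7.4 buffer with direct UV read-out.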

Series [4] in a line: Metabolic stability in human liver microsomes assessed as half life. Type of series: ADME, Microsome. The method in brief: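 Test compound at 1 μM incubated with 1 mg/mL male beagle dog or male human liver microsomal protein. Half-life was determined from compound loss.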
In the next series the target is CYP3A4 (Homo sapiens, UniProt P08684). The experiment in a line: Inhibition of CYP3A4 at 3 uM by fluorescent method. Type of series: ADME. The method in brief:
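CYP3A4 inhibition measured by a fluorescent method.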

In brackets after ≈: the same amount, converted by molar mass.

CYP3A4, sequence (P08684 whole entry): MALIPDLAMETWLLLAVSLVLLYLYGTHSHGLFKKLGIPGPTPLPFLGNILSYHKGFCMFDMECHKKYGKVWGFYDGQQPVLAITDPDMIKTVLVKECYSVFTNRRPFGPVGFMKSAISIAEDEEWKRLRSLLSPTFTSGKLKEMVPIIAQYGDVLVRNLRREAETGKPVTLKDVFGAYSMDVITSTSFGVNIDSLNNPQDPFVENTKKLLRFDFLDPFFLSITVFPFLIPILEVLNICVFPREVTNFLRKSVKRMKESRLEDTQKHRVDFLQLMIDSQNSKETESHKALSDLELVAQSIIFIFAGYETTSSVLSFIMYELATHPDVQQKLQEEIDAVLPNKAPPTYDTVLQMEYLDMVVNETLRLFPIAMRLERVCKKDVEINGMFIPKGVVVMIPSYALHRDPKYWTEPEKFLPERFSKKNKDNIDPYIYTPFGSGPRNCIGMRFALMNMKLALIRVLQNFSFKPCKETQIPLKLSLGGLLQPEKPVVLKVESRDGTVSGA
Voltage-gated inwardly rectifying potassium channel KCNH2, sequence (Q12809 whole entry): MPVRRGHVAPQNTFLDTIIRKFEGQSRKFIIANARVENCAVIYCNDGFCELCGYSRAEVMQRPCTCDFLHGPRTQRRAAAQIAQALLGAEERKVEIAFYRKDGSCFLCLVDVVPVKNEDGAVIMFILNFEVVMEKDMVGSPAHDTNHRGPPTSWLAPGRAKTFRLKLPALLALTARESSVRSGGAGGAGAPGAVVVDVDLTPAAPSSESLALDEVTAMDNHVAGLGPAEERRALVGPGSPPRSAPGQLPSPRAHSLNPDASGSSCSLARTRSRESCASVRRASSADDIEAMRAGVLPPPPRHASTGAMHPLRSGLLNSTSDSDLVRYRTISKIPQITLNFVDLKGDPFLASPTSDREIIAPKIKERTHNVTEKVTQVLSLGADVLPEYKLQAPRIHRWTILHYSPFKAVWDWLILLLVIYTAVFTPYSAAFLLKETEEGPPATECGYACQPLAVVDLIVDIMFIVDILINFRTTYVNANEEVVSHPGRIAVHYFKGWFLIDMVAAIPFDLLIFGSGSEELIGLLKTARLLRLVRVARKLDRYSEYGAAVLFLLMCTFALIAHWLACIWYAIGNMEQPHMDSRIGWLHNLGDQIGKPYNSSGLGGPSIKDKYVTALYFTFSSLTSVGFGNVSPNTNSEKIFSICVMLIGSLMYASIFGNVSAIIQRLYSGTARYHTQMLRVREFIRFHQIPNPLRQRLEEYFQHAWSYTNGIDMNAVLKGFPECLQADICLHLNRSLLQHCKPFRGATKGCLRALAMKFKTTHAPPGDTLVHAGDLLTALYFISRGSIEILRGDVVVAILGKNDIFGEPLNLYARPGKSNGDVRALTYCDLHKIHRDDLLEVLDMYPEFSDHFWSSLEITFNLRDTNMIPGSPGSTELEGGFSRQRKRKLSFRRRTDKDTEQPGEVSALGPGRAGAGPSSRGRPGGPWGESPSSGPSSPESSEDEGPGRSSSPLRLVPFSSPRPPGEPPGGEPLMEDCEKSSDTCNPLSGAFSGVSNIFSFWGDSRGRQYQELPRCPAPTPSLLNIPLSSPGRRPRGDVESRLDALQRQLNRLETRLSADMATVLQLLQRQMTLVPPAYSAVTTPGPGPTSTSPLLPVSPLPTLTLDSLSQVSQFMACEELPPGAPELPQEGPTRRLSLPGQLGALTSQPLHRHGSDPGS
Potassium voltage-gated channel subfamily A member 5, sequence (P22460 whole entry): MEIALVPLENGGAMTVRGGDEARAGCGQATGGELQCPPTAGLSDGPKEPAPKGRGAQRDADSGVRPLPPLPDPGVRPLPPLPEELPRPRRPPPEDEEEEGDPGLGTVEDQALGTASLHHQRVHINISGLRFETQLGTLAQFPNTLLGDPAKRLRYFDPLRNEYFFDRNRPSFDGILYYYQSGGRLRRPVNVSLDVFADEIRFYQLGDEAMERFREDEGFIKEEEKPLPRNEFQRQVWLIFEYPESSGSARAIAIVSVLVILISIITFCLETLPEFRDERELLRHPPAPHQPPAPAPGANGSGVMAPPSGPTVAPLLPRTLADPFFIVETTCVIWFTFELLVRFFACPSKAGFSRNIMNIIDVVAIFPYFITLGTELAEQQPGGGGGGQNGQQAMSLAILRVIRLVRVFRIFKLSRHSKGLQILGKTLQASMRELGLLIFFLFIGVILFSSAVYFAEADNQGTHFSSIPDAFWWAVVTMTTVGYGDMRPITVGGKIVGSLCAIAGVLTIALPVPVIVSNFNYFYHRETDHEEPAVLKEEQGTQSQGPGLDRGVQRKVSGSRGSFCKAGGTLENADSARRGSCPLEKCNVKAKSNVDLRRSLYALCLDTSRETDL

For `COc1ccc(CCN2C(=O)N(NS(=O)(=O)Cc3ccccc3)C[C@@H]2c2ccc(OC)cc2)cc1`, the values for the IC50 in series [1] and in series [2] were 340 nM and 4400 nM, respectively. Also, in series [3], the concentration in solution (solubility) was 1 µg/mL (≈ 2.02 µM). Besides, the half-life in series [4] amounted to 3 min. On CYP3A4, this molecule registered an inhibition at 3 µM of 82%.
Regarding `COc1ccc(CCN2C(=O)N(NS(=O)(=O)CF)C[C@@H]2c2ccc(OC)cc2)cc1`, the IC50 in series [1] amounted to 900 nM; in series [2], 28300 nM. This molecule also registered a solubility in series [3] of 100 µg/mL (≈ 229 µM). Also, the half-life in series [4] turned out to be 13 min. The molecule also came in with an inhibition at 3 µM against CYP3A4 of 0%.
For `COc1ccc(CCN2C(=O)N(NS(C)(=O)=O)C[C@@H]2c2ccc(OC)cc2)cc1`, the IC50 in series [1] stood at 330 nM; in series [2] it was 26700 nM. In addition, the concentration in solution in series [3] (solubility) came to 100 µg/mL (≈ 238 µM). In addition, in series [4], the half-life was 16 min. This molecule showed an inhibition at 3 µM at CYP3A4 of 50%.
In series [1], `CCOc1ccc(CCN2C(=O)N(NS(C)(=O)=O)C[C@@H]2c2ccc(OC)cc2)cc1` registered an IC50 of 770 nM. Further, in series [3], the solubility is 43 µg/mL (≈ 99.2 µM). Also, in series [4], the half-life was found to be 17 min. Also, the inhibition at 3 µM at CYP3A4 is 4%.
Consider `COc1ccc(CCN2C(=O)N(NS(C)(=O)=O)CC2c2ccc(OC(C)C)cc2)cc1` (stereo not drawn), for which the IC50 in series [1] was determined as 240 nM; in series [2], 17000 nM. In series [3], the concentration in solution (solubility) was 26 µg/mL (≈ 58.1 µM). The half-life in series [4] stood at 30 min. For the same molecule, testing at 3 µM on CYP3A4 gave an inhibition of 53%.
As to `COc1ccc(CCN2C(=O)N(NS(C)(=O)=O)CC2c2ccc(Cl)cc2)cc1` (stereo not drawn), it took 200 nM to reach half-maximal inhibition in series [1] (IC50). This molecule also displayed a solubility in series [3] of 4 µg/mL (≈ 9.44 µM). Moreover, in series [4], the half-life is 30 min. On CYP3A4, this molecule showed an inhibition at 3 µM of 27%.
Consider `COc1ccc(CCN2C(=O)N(NS(=O)(=O)CC#N)C[C@@H]2c2ccc(OC)cc2)cc1`, for which the IC50 in series [1] was determined as 230 nM; in series [2], 33000 nM. The same molecule showed a solubility in series [3] of 100 µg/mL (≈ 225 µM). Further, the half-life in series [4] came to 21 min. In addition, the inhibition at 3 µM on CYP3A4 amounted to 7%.
For the molecule `COc1ccc([C@H]2CN(NS(C)(=O)=O)C(=O)N2CCc2ccc(OC(F)(F)F)cc2)cc1`, the half-maximal inhibitory concentration (IC50) in series [1] stood at 520 nM; in series [2], 5600 nM. Besides, in series [3], the solubility turned out to be 4 µg/mL (≈ 8.45 µM). For the same molecule, in series [4], the half-life was determined as 15 min. Also, the inhibition at 3 µM at CYP3A4 was 53%.

What is called IC50 is the concentration at which inhibition is half-maximal. As usually defined, the solubility is the concentration that dissolves in the medium under given conditions. High values mean much dissolved substance, low ones little dissolved substance. Broadly, the half-life is how long it takes for the measured level to halve. As a reminder, the inhibition is the percentage by which the read-out fell short of the control.

The record behind these values is ChEMBL document CHEMBL1154688, “Selective Kv1.5 blockers: development of (R)-1-(methylsulfonylamino)-3-[2-(4-methoxyphenyl)ethyl]-4-(4-methoxyphenyl)-2-imidazolidinone (KVI-020/WYE-160020) as a potential treatment for atrial arrhythmia” (J Med Chem, 2009).
